Results as given in ChEMBL document CHEMBL1135519, “Structure-activity relationships on phenylalanine-containing inhibitors of histone deacetylase: in vitro enzyme inhibition, induction of differentiation, and inhibition of proliferation in Friend leukemic cells” (J Med Chem, 2002).

Legend:
[1] = test system: Friend leukemia cell line; assay: Tested […] for the inhibition of proliferation of friend leukemic cells; assay type: functional; conditions: Mus musculus
In short: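 MEL DS19 murine erythroleukemia (Friend) cells, log phase, kept in DMEM with 10% FBS and penicillin/streptomycin at 37 °C in 5% CO2. Seeded at 4 × 10⁴ cells/well with serial compound dilutions; screened at 10 and 50 µM, then dose-response. DMSO at 0.1% in controls. Cells counted by Casy counter after 72 h. Proliferation given as percent of solvent control.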

Histone deacetylase = assay: Inhibition of in vitro enzyme activity measured in partially purified rat liver Histone deacetylase preparation; assay type: tissue-based
Histone deacetylase HD2 = molecular target: T1, Histone deacetylase HD2 (Zea mays, UniProt Q94F81); assay: Inhibition of in vitro enzyme activity measured in a highly purified maize Histone deacetylase 2 preparation
T1 sequence (Q94F81 whole entry): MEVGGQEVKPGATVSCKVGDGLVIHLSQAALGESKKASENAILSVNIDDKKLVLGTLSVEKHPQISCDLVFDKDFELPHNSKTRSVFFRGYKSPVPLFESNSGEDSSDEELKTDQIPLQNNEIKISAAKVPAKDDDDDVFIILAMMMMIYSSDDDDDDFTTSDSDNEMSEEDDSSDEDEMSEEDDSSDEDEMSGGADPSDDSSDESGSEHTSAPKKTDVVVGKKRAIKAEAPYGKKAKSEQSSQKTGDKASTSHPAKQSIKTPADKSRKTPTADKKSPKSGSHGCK

Compound	IC50 [1]	IC50 (Histone deacetylase)	IC50 (Histone deacetylase HD2)
O=C(CCCCCCC(=O)N[C@@H](Cc1ccccc1)C(=O)Nc1ccccc1)NO	15000 nM	790 nM	
O=C(CCCCCCC(=O)N[C@@H](Cc1cccc2ccccc12)C(=O)NCCc1ccccc1)NO	15000 nM	310 nM	35 nM
COC(=O)[C@H](Cc1ccccc1)NC(=O)CCCCCCC(=O)NO	15000 nM	800 nM	500 nM
COC(=O)[C@H](Cc1ccc([N+](=O)[O-])cc1)NC(=O)CCCCCCC(=O)NO	35000 nM	1340 nM	850 nM
NC(=O)[C@H](Cc1ccccc1)NC(=O)CCCCCCC(=O)NO	64000 nM	840 nM	1100 nM
CC(/C=C/C(=O)NO)=C\[C@@H](C)C(=O)c1ccc(N(C)C)cc1 [TRICHOSTATIN]	40 nM		
COC(=O)[C@H](Cc1c[nH]c2ccccc12)NC(=O)CCCCCCC(=O)NO	13000 nM	320 nM	120 nM
COC(=O)[C@H](Cc1ccc(-c2ccccc2)cc1)NC(=O)CCCCCCC(=O)NO	840 nM	290 nM	210 nM
O=C(CCCCCCC(=O)Nc1ccccc1)NO [VORINOSTAT]	990 nM		1000 nM
O=C(CCCCCCC(=O)N[C@@H](Cc1ccccc1)C(=O)N1CCCC1)NO	> 100000 nM	330 nM	520 nM
COC(=O)[C@@H](NC(=O)CCCCCCC(=O)NO)C(C)C	6200 nM	380 nM	900 nM
O=C(CCCCCCC(=O)N[C@@H](Cc1ccccc1)C(=O)NCCc1ccccc1)NO	72000 nM	260 nM	330 nM
O=C(CCCCCCC(=O)N[C@H](Cc1ccccc1)C(=O)NCCc1ccccc1)NO	76000 nM	390 nM	340 nM
O=C(CCCCCCC(=O)N[C@H](Cc1ccccc1)C(=O)O)NO	> 100000 nM	1540 nM	750 nM
COC(=O)[C@H](Cc1ccc2ccccc2c1)NC(=O)CCCCCCC(=O)NO	5200 nM	510 nM	40 nM

More lines, now with the values ahead:

IC50 [1]	IC50 (Histone deacetylase)	IC50 (Histone deacetylase HD2)	Compound
5900 nM	410 nM	700 nM	COC(=O)[C@H](Cc1cccs1)NC(=O)CCCCCCC(=O)NO
58000 nM	1010 nM	380 nM	O=C(CCCCCCC(=O)N[C@@H](Cc1ccccc1)C(=O)NCCCc1ccccc1)NO
22000 nM	130 nM	360 nM	COC(=O)[C@H](Cc1cccc2ccccc12)NC(=O)CCCCCCC(=O)NO
69000 nM	460 nM	140 nM	O=C(CCCCCCC(=O)N[C@@H](Cc1ccccc1)C(=O)NCc1ccccc1)NO
11000 nM	800 nM	250 nM	COC(=O)[C@H](Cc1ccc(OC)cc1)NC(=O)CCCCCCC(=O)NO
	1150 nM	320 nM	O=C(CCCCCCC(=O)NO)NO [SUBEROHYDROXAMIC ACID]
28000 nM	880 nM	760 nM	COC(=O)[C@@H](Cc1ccccc1)NC(=O)CCCCCCC(=O)NO
